The target of this assay is Platelet-activating factor acetylhydrolase 2, cytoplasmic (Mus musculus) (UniProt Q8VDG7). Kind of assay: in situ blockade of mouse PAFAH2 activity – cell-based, gel-based competitive ABPP, fluorescence, powder samples, late-stage follow-up (AID 504495). The note with it: BW5147 murine T cells, FP-Rh, 4 h, at 0.03 µM, stronger effect = higher value. The gist of the method: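 Test system: murine BW5147 T cells / Compound dosing: one dose, 30 nM / Times: cells 4 h 37 °C, probe 30 min 25 °C / Measured by: in-gel fluorescence scan after SDS-PAGE, PAFAH2 band optical density / Measure: % inhibition versus DMSO-treated cells / Benchmarks: DMSO-treated cells, blank gel background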
Platelet-activating factor acetylhydrolase 2, cytoplasmic (Mus musculus), sequence (Q8VDG7 whole entry, looked up): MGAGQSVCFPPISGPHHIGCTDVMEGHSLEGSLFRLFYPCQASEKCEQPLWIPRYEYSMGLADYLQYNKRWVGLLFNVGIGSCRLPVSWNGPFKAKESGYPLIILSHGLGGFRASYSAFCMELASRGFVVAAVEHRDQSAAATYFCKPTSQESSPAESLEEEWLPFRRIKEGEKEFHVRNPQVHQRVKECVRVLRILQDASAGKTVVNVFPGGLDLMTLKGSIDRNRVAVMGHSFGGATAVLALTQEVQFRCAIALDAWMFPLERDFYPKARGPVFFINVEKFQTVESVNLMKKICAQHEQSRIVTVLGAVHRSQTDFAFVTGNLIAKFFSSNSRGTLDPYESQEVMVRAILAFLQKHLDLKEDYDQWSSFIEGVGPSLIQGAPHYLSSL

Molecules are shown by their SMILES.

This note sets out measurements from PubChem BioAssay AID504495 (The Scripps Research Institute Molecular Screening Center, 2011).

Regarding `O=C(N1CCCC1)n1ncc(-c2ccc(-c3ccccc3)cc2)n1`, the inhibition (in general, how much of the control response was suppressed) is 100%.
